Source: ChEMBL document CHEMBL1138849, “5-substituted tetrazoles as bioisosteres of carboxylic acids. Bioisosterism and mechanistic studies on glutathione reductase inhibitors as antimalarials” (J Med Chem, 2004)
Several values for one entry are separate records, joined by “and”; a condition that tells them apart may be missing. Equal entries are not always repeated.

Columns and labels:
Glutathione reductase = Glutathione reductase (Plasmodium falciparum 3D7, UniProt O15770); assay: Inhibitory concentration against Plasmodium falciparum glutathione reductase
Glutathione reductase, sequence (O15770 whole entry): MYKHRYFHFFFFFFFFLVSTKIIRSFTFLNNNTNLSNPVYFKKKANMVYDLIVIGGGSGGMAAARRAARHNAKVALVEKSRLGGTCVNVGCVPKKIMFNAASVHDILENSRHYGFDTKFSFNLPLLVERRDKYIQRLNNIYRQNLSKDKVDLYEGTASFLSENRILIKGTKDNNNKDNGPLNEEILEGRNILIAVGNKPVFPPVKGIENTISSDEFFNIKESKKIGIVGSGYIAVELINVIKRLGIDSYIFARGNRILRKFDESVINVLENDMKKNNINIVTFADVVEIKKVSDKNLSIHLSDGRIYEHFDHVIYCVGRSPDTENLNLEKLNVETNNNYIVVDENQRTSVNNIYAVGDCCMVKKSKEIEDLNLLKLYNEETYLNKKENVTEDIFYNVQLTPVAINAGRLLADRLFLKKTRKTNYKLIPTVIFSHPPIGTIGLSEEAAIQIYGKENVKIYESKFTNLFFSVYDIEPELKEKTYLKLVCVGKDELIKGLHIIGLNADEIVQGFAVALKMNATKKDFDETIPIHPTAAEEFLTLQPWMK
How it was run: (§1)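 Recombinant GR (human or P. falciparum) in 100 mM potassium phosphate pH 7.0, 200 mM KCl, 100 μM NADPH, 1 mM GSSG, with 1% final DMSO. Started with 8 milliunits of enzyme. Initial rates of NADPH oxidation read at 340 nm. […] A second set of standard assays used 200 μM GSSG.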

[1] = molecular target: T1, Glutathione reductase, mitochondrial (Homo sapiens, UniProt P00390); assay: Inhibitory concentration against human glutathione reductase; how it was run: as §1
T1 sequence (P00390 whole entry): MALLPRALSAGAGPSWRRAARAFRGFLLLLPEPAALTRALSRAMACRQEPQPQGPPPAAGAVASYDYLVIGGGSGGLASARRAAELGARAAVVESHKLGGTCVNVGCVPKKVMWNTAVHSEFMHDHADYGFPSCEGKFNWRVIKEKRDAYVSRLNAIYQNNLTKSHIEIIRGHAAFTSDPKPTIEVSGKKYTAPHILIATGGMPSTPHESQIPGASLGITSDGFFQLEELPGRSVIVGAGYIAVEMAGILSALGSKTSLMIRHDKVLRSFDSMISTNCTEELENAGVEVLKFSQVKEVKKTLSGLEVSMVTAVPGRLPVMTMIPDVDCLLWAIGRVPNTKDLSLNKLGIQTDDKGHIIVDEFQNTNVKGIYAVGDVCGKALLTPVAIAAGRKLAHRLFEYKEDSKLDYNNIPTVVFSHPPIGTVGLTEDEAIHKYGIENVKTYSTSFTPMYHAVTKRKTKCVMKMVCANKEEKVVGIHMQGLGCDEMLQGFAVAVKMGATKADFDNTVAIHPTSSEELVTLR

Plasmodium falciparum = assay: Inhibitory concentration against Plasmodium falciparum […]; type: functional, organism-based; settings: FcB1/Columbia
[2] = molecular target: T1, Glutathione reductase, mitochondrial; assay: Inhibitory concentration against human glutathione reductase (In presence of NADPH)
[3] = molecular target: T1, Glutathione reductase, mitochondrial; assay: Inhibitory concentration against human glutathione reductase (In presence of glutathione disulfide)
[4] = molecular target: Glutathione reductase (Plasmodium falciparum) (UniProt Q94655); assay: Inhibitory concentration against Plasmodium falciparum glutathione reductase
Glutathione reductase (Plasmodium falciparum), sequence (Q94655 whole entry, looked up): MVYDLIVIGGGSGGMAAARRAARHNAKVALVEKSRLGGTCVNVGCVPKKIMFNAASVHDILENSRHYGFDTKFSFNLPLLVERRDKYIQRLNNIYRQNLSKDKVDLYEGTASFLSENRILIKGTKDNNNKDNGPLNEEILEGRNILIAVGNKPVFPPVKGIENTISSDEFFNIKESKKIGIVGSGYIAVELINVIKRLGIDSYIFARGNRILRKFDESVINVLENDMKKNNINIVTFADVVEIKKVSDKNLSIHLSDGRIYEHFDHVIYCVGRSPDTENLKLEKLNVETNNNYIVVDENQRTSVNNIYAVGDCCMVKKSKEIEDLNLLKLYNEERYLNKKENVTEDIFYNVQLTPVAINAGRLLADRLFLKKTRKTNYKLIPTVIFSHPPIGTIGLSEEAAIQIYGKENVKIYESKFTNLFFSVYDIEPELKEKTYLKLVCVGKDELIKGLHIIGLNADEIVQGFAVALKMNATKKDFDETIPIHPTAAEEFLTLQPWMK

[5] = molecular target: T1, Glutathione reductase, mitochondrial; assay: Inhibitory concentration against human glutathione reductase in the presence of 200 uM exogenous NADP
[6] = molecular target: T1, Glutathione reductase, mitochondrial; assay: Inhibitory concentration against human glutathione reductase in the absence of glucose-6-phosphate dehydrogenase (G6PDH); how it was run: as §1

Structure (SMILES) | IC50 (Glutathione reductase) [µM] | IC50 [1] [µM] | IC50 (Plasmodium falciparum) [µM] | other results
CN(C)c1ccc2nc3ccc(=[N+](C)C)cc-3sc2c1 [METHYLENE BLUE ANHYDROUS] | 6.4 | 16 | – | –
CC1=C(CCCCC(=O)NCCC#N)C(=O)c2ccccc2C1=O | 57 | 22.7 | 1.5 | –
CC1=C(CCCCC(=O)O)C(=O)c2ccccc2C1=O | – | – | 4 | –
CC1=C(CCCCCc2nnnn2CCC#N)C(=O)c2ccccc2C1=O | – | – | 1.1 | –
CC1=C(CCCCCC(=O)OCCN(C)C)C(=O)c2ccccc2C1=O | – | – | 12.6 | –
CC1=C(CCCCCC(=O)NCCC#N)C(=O)c2ccccc2C1=O | – | – | 1 | –
CC1=CC(=O)c2ccccc2C1=O [MENADIONE] | – | – | – | Ki [2]: 16.1 µM; Ki [3]: 12.1 µM
CC1=C(CCCCc2nnnn2CCC#N)C(=O)c2ccccc2C1=O | 10.8 | 27 | 1.4 | –
CC1=C(CCCC(=O)NCCC#N)C(=O)c2ccccc2C1=O | – | – | 1.8 | –
CC1=C(CCCc2nnnn2CCC#N)C(=O)c2ccccc2C1=O | – | – | 0.9 | –
CC1=C(CCCCCC(=O)O)C(=O)c2ccccc2C1=O | 4.5 | 3.2 | 3.5 | Ki (Glutathione reductase): 3.6 µM; Ki [4]: 3.7 µM; IC50 [5]: 2.7 µM; IC50 [6]: 2.7 µM and 1.8 µM
